Screening results from PubChem BioAssay.
Granule exo inh: LAMP-1 surface exposure blockers, TALL-104 cells – cell-based, flow cytometry, MLPCN library, primary screen; TALL-104 LAMP-1 surface exposure; cells stimulated with thapsigargin and PMA; inhibition, % at 10 µM; hit rate 0.66% among 360,000; AID 651702, 2012;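 active = inhibition above about 55%, limit read from the data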
MPTP block: mitochondrial permeability transition pore inhibitors, primary screen, biochemical, isolated mouse mitochondria, absorbance. Ca2+ swelling absorbance, 30 min. inhibition, % at 10 µM. hit rate 1.4% among 360,000;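 active = inhibition of 50% or more, scaled per plate between neutral and stimulator controls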
UBC13 polyUb: UBC13 polyubiquitin chain formation inhibitors, primary screen, biochemical, TR-FRET, uHTS; AID 485273, 2010; hit rate 0.47% among 330,000; Ubiquitin-conjugating enzyme E2 N (Homo sapiens), P61088; inhibition, % at 20 µM; in the data active = inhibition above about 45%, passing the limit was not always enough
iPSC survival up: enhancers of single-cell hiPSC survival, primary screen, ATPlite luminescence | 100% = ROCK inhibitor wells, 0% = DMSO | hit rate 0.044% among 360,000 | survival enhancement, % at 20 µM; in the data active = survival enhancement above about 18%;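 note: cells exposed to compounds for 16 hours before the ATP read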
Apaf-1 inh: inhibitors of human Apaf-1 apoptosome, primary screen, biochemical, DEVD-Rh110 fluorescence, uHTS. Apoptotic protease-activating factor 1 (Homo sapiens), O14727. reconstituted apoptosome caspase-3 activity. inhibition, % at 20 µM. hit rate 0.71% among 330,000. AID 489030, 2010; active = inhibition of at least 40% at 20 µM
Target sequence (O14727 whole entry, looked up): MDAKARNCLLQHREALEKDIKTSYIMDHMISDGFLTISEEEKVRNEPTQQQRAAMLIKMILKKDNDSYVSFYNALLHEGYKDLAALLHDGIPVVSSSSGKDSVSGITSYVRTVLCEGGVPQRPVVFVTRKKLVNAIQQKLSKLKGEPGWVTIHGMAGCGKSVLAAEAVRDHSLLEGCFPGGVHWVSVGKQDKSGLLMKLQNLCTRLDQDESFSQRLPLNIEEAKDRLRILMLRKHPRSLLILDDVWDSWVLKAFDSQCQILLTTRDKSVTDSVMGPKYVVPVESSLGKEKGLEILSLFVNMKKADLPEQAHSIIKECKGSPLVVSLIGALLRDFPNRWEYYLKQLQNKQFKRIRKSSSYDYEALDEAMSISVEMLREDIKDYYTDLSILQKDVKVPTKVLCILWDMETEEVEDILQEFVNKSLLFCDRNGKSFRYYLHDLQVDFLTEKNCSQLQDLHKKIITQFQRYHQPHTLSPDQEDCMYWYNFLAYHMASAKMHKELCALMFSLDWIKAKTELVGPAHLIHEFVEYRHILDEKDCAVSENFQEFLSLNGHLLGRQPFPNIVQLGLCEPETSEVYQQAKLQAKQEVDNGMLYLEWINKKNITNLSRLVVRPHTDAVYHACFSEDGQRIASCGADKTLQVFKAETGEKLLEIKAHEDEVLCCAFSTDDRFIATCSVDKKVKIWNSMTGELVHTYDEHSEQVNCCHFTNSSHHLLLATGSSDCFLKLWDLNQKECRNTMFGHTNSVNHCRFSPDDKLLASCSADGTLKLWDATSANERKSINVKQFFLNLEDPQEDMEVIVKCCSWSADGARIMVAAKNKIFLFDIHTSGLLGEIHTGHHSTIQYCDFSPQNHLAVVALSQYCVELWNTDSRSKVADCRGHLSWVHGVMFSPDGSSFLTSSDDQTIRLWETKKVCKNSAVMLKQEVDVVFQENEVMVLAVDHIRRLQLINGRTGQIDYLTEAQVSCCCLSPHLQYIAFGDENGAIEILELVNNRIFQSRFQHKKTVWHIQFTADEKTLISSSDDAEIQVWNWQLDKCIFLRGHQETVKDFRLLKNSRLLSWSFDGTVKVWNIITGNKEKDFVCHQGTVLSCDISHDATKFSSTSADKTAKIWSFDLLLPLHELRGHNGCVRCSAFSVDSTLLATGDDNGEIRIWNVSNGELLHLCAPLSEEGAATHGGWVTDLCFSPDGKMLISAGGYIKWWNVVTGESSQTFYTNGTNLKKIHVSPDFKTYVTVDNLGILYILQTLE
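Material: biochemical Apaf-1 apoptosome reconstitution. Medium: Hepes buffer, pH 7.5. Also added: cytochrome c activation, bis-DEVD rhodamine 110 substrate. Timing: 30 min compound preincubation, 50 min activation, room temperature. Measured by: rhodamine 110 fluorescence at Ex 480/Em 540 nm.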
MIN6 prolif: inducers of MIN6 beta-cell proliferation, primary screen, ATP luminescence, uHTS; MIN6 cells proliferation, ATPlite luminescence, 48 h; cells starved in 0.2% serum; 100% = growth in 10% serum; proliferation, % at 10 µM; hit rate 0.29% among 330,000; AID 2380, 2010;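 active = compounds whose signal lies at least 3.5 SD above the mean of all wells on their plate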
MPTP counter: fluorescence retest of MPTP screen hits in isolated mitochondria, single concentration; membrane potential, Rhodamine 123 fluorescence; hit rate 78% among 5,000; inhibition, % at 10 µM; shares compounds with MPTP block; in the data active = inhibition above about 22%
MPTP swell DR: mitochondrial permeability transition pore inhibitors, dose response, biochemical, absorbance, uHTS hits | hit rate 58% among 780 | IC50, µM | AID 651561, 2012 | isolated mitochondria swelling | shares compounds with MPTP block; in the data active = IC50 below about 20 µM
MPTP cs DR: fluorescent counter-screen in isolated mitochondria, dose response, counter-screen for MPTP inhibitor project, biochemical, fluorescence, uHTS hits. shares compounds with MPTP block. isolated mitochondria counterscreen, fluorescence read-out. IC50, µM. hit rate 49% among 780; in the data active = IC50 below about 80 µM
Granule exo CP1: inhibitors of lytic granule exocytosis, confirmation, TALL-104 cells, flow cytometry, Cherry Pick01. shares compounds with Granule exo inh. LAMP-1 externalization; stimulated with PMA plus thapsigargin. inhibition, % at 10 µM. hit rate 11% among 1,500. AID 651954, 2012; in the data active = inhibition above about 60%
Numbers stand for hits. Sampled rows, rich in hits. Any-hit rate of the full collection: about 3%.

How did CN(C)P1(=O)N(C)CCN1C do in these assays?
Granule exo inh: inactive; MPTP block: inactive; iPSC survival up: inactive

How did CN(C)c1ccc(/C=C/c2cc[n+](C)c3ccccc23)cc1 do in these assays?
Granule exo inh: inactive; MPTP block: 75; iPSC survival up: inactive; MPTP counter: 66

Results for CC[n+]1c(/C=C/C=C/c2ccc(N(C)C)cc2)sc2ccccc21 ?
Granule exo inh: inactive; MPTP block: 134; UBC13 polyUb: inactive; iPSC survival up: inactive; Apaf-1 inh: inactive; MIN6 prolif: inactive; MPTP counter: 71

What do the screens show for `CC1(C)C(=O)CC[C@@]2(C)C1=CCC1C2CC[C@]2(C)C(=O)CCC12` (stereo partly drawn)?
Granule exo inh: inactive; MPTP block: 59; UBC13 polyUb: inactive; iPSC survival up: inactive; Apaf-1 inh: inactive; MIN6 prolif: inactive; MPTP counter: inactive; MPTP swell DR: 6.3; MPTP cs DR: 13

How did O=C1NCN(c2ccccc2)C12CCN(C(CCc1ccccc1)c1nnnn1C1CCCC1)CC2 (stereo not drawn) do in these assays?
Granule exo inh: inactive; MPTP block: inactive; iPSC survival up: inactive

How did CN(C)c1ccc(/C=C/C=C/c2sc3ccccc3[n+]2C)cc1 do in these assays?
Granule exo inh: inactive; MPTP block: 57; UBC13 polyUb: inactive; iPSC survival up: inactive; Apaf-1 inh: inactive; MIN6 prolif: inactive; MPTP counter: 65

How did COC(=O)C12OCC34C(CC5C(C)=C(O)C(=O)CC5(C)C3C(O)C1O)OC(=O)C(OC(=O)/C=C(\C)C(C)C)C24 (stereo not drawn) do in these assays?
Granule exo inh: inactive; MPTP block: inactive; iPSC survival up: inactive

How did CCCCn1c(N)c(C(=O)OCC2CCCO2)c2nc3ccccc3nc21 (stereo not drawn) do in these assays?
Granule exo inh: inactive; MPTP block: inactive; UBC13 polyUb: inactive; iPSC survival up: inactive; Apaf-1 inh: inactive; MIN6 prolif: inactive

Results for O=C1NC(=O)N(c2cccc(Cl)c2)C(=O)/C1=C\c1ccc(Sc2nc3ccccc3[nH]2)o1 ?
Granule exo inh: inactive; MPTP block: inactive; UBC13 polyUb: inactive; iPSC survival up: inactive; Apaf-1 inh: inactive; MIN6 prolif: inactive

Results for COc1ccc(CCNC(=O)c2c(N)n(CCN3CCOCC3)c3nc4ccccc4nc23)cc1OC ?
Granule exo inh: inactive; MPTP block: inactive; UBC13 polyUb: inactive; iPSC survival up: inactive; Apaf-1 inh: inactive; MIN6 prolif: inactive

What do the screens show for `COc1cc2c(cc1OC)[C@@H]1C(=O)c3ccc4c(c3O[C@@H]1CO2)C[C@H](C(C)C)O4`?
Granule exo inh: inactive; MPTP block: 96; UBC13 polyUb: inactive; iPSC survival up: inactive; Apaf-1 inh: inactive; MIN6 prolif: inactive; MPTP counter: 83

What do the screens show for `COc1cc2c(cc1OC)C1C(=O)c3ccc4c(c3OC1CO2)CC(C(C)C)O4` (stereo not drawn)?
Granule exo inh: inactive; MPTP block: 103; iPSC survival up: inactive; MPTP counter: 88

What do the screens show for `O=C1NC(=O)N(c2ccccc2)C(=O)/C1=C/c1ccc(Sc2ccccc2)o1`?
Granule exo inh: inactive; MPTP block: 51; iPSC survival up: inactive; MPTP counter: 43

How did C[C@H]1CN([C@@H](C)CO)C(=O)CCCn2nncc2CO[C@H]1CN(C)C(=O)Oc1ccc2ccccc2c1 do in these assays?
Granule exo inh: inactive; MPTP block: inactive; iPSC survival up: inactive

Results for COc1ccc(C(=O)N2CCC3(CC2)OCCO3)cc1 ?
Granule exo inh: inactive; MPTP block: inactive; UBC13 polyUb: inactive; iPSC survival up: inactive; Apaf-1 inh: inactive; MIN6 prolif: inactive

Results for O=C(Nc1ccc(Cl)cc1)Nc1nccs1 ?
Granule exo inh: inactive; MPTP block: 86; UBC13 polyUb: inactive; iPSC survival up: inactive; Apaf-1 inh: inactive; MIN6 prolif: inactive; MPTP counter: 89

How did COCCO[C@H]1CCC2C3CC=C4C[C@@H](O)CC[C@]4(C)C3CC[C@@]21C (stereo partly drawn) do in these assays?
Granule exo inh: inactive; MPTP block: inactive; UBC13 polyUb: inactive; iPSC survival up: inactive; Apaf-1 inh: inactive; MIN6 prolif: inactive

Results for CCOc1cccc(CNCCc2c(C)[nH]c3ccc(OC(F)(F)F)cc23)c1O ?
Granule exo inh: 78; MPTP block: 80; UBC13 polyUb: inactive; iPSC survival up: inactive; Apaf-1 inh: inactive; MIN6 prolif: inactive; MPTP counter: 79; Granule exo CP1: 83

Results for O=C(Nc1nccs1)C(Cl)(Cl)Cl ?
Granule exo inh: inactive; MPTP block: inactive; UBC13 polyUb: inactive; iPSC survival up: inactive; Apaf-1 inh: inactive; MIN6 prolif: inactive

How did COC(=O)C1=C(c2ccccc2OCc2ccccc2)C[C@@H]2CC[C@H]1N2C(=O)NCc1ccc([N+](=O)[O-])cc1 do in these assays?
Granule exo inh: inactive; MPTP block: inactive; UBC13 polyUb: inactive; iPSC survival up: inactive; Apaf-1 inh: inactive; MIN6 prolif: inactive

Results for C[C@]12CC[C@@H](O)CC1=CCC1C2CC[C@@]2(C)C1CC[C@@H]2O (stereo partly drawn) ?
Granule exo inh: inactive; MPTP block: inactive; iPSC survival up: inactive

How did CCCCOc1ccc(CCN)cc1Cl do in these assays?
Granule exo inh: inactive; MPTP block: 92; UBC13 polyUb: inactive; iPSC survival up: inactive; Apaf-1 inh: inactive; MIN6 prolif: inactive; MPTP counter: inactive; MPTP swell DR: 6.6; MPTP cs DR: inactive

What do the screens show for `CCCCCn1c(N)c(C(=O)NCCN2CCOCC2)c2nc3ccccc3nc21`?
Granule exo inh: inactive; MPTP block: inactive; UBC13 polyUb: inactive; iPSC survival up: inactive; Apaf-1 inh: inactive; MIN6 prolif: inactive

How did CCC1C2CC3C4N(C)c5ccccc5C45CC(C2C5O)N3C1O (stereo not drawn) do in these assays?
Granule exo inh: inactive; MPTP block: inactive; iPSC survival up: inactive
